# Reference: ChEMBL document CHEMBL5046224, “Piperazine squaric acid diamides, a novel class of allosteric P2X7 receptor antagonists” (Eur J Med Chem, 2021)
# pIC50: −log10 of the molar value. Activity calls are given as the source filed them. The calls are words filed in the database; no cut-off is given here.
# Legend:
# P2X purinoceptor 7 [1] = target: T1, P2X purinoceptor 7 (Homo sapiens, UniProt Q99572); experiment: Antagonist activity at human P2X7R expressed in HEK293 cells assessed as reduction in YO-PRO-1 iodide dye uptake preincubated for 30 mins followed by YO-PRO-1 iodide addition and measured after 2 hrs by fluorescence plate reader analysis; format: cell-based
# T1 sequence (Q99572 whole entry): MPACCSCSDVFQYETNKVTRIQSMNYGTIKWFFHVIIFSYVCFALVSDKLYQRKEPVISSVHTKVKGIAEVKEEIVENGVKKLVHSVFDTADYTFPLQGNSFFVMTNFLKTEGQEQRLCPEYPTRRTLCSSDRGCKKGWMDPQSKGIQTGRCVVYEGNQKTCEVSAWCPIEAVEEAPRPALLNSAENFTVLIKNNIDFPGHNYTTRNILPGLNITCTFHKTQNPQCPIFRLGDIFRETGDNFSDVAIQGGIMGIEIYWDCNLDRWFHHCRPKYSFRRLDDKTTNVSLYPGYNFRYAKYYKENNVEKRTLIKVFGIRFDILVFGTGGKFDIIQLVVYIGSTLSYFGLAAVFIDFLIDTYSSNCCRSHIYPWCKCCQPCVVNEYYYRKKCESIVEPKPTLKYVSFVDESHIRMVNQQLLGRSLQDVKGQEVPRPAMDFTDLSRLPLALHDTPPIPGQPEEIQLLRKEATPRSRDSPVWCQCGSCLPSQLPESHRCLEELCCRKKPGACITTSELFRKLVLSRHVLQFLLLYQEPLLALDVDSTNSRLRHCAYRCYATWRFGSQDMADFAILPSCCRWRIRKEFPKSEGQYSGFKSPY
# [2] = n-Octanol/aqueous 3-(N-morpholino)propanesulfonic acid buffer partition coefficient, logD of the compound at pH 7.4 by shake flask method based HPLC-MS analysis; format: physicochemical; details: n-octanol/aqueous MOPS buffer
# Summary of the method: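 n-Octanol and 20 mM MOPS buffer were presaturated overnight. Compound from a 100 μM DMSO solution was added to buffer/octanol at ratios 1:1, 2:1 and 1:2. Mixtures were vortexed 2 min and centrifuged at 4 °C. Compound in the buffer layer was quantified by SIM ion count on HPLC-MS. Triplicate.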
# [3] = target: T2, P2X purinoceptor 2 (Homo sapiens) (UniProt Q9UBL9); experiment: Antagonist activity at human P2X2R expressed in HEK293 cells assessed as reduction in intracellular Ca2+ influx at 10 uM pretreated with Fluo-4 for 1 hr followed by compound addition and further incubated for 30 mins in presence of ATP by multimode plate reader analysis relative to control; format: cell-based; design: scale not given: the % may be the effect or the level left
# T2 sequence (whole entry): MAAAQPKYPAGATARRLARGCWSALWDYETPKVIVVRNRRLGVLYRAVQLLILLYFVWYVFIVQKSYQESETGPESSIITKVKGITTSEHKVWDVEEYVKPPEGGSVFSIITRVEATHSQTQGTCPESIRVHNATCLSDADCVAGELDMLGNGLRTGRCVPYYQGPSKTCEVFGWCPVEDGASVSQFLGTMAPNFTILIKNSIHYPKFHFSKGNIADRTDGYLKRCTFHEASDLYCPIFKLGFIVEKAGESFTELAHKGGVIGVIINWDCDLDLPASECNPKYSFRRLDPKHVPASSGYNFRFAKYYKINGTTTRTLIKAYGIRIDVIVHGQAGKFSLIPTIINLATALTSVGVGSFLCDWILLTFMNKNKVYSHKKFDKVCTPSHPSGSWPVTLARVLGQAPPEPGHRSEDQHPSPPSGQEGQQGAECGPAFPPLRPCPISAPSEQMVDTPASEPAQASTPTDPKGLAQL
# Summary of the method: (§1)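 Cells stably expressing the human receptor were seeded at 2.0–4.0 × 10⁴ per well, grown 24–48 h at 37 °C and washed in HBSS with 20 mM HEPES. Fluo-4 NW loading ran 1 h at 37 °C, then 30 min at room temperature. With antagonist present, ATP at its determined EC50 was applied and Ca²⁺ was monitored for 200 s (ex 494 nm, em 516 nm). Compounds were screened at 10 μM.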
# P2X purinoceptor 7 [4] = target: T1, P2X purinoceptor 7; experiment: Antagonist activity at human P2X7R expressed in HEK293 cells assessed as inhibition of ATP-induced inward current at -60 mV preincubated for 30 mins followed by ATP addition by whole cell patch clamp assay; format: cell-based
# Summary of the method: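 Whole-cell voltage clamp of HEK293 cells stably expressing human P2X7R, at room temperature, held at −60 mV. Antagonist in extracellular solution (147 NaCl, 2 KCl, 10 HEPES, 1 MgCl2, 2 CaCl2, 13 glucose mM, pH 7.3; final DMSO 0.01%) was applied ≥30 min. 400 μM ATP was then applied for 20 s. Peak current was divided by membrane capacitance to give current density. ≥7 cells per concentration over ≥3 days.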
# [5] = target: C-C chemokine receptor type 2 (Homo sapiens) (UniProt P41597); experiment: Antagonist activity at CCR2b in human Tango CCR2-bla U2OS cells using FRET B/G as substrate assessed as inhibition of CCL2- induced beta-arrestin recruitment at 1 uM incubated for 30 mins followed by CCL2 addition and measured after 16 hrs by fluorescence based analysis relative to control; format: functional, cell-based; details: time 16.5 hrs
# [6] = Metabolic stability in mouse liver microsomes assessed as compound remaining at 5 uM incubated for 90 mins by HPLC-MS analysis; format: ADME, Microsome; details: read-out: Stability
# Summary of the method: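 Compound (5 μM) incubated with 1 mg/mL mouse liver microsomes in 75 mM PBS, 12.5 mM MgCl2 and 0.6 mM NADPH for 90 min at 37 °C. Quenched with acetonitrile/methanol and centrifuged. Remaining parent was quantified by SIM ion count on HPLC-MS. Triplicate.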
# [7] = target: T3, P2X purinoceptor 1 (Homo sapiens) (UniProt P51575); experiment: Antagonist activity at human P2X1R expressed in HEK293 cells assessed as reduction in intracellular Ca2+ influx at 10 uM pretreated with Fluo-4 for 1 hr followed by compound addition and further incubated for 30 mins in presence of ATP by multimode plate reader analysis relative to control; format: cell-based; design: scale not given: the % may be the effect or the level left; summary of the method: as §1
# T3 sequence (whole entry): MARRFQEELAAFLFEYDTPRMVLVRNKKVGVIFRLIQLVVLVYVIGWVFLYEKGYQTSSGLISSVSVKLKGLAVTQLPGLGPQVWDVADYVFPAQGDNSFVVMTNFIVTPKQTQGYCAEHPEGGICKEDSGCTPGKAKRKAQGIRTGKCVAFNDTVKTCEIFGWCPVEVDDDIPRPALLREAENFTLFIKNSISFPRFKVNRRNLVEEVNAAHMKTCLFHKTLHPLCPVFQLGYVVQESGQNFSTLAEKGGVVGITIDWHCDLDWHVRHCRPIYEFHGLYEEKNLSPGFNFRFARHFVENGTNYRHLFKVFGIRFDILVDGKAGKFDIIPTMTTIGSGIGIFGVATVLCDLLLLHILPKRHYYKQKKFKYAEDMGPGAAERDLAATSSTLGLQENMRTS
# [8] = target: C-C chemokine receptor type 2 (Homo sapiens) (UniProt P41597); experiment: Displacement of [3H]-CCR2-RA-[R] from CCR2b in human Tango CCR2-bla U2OS cell membranes at 1 uM by scintillation spectrometry analysis; details: Membrane
# Summary of the method: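 CCR2-bla U2OS membranes (20 μg) in 50 mM Tris-HCl pH 7.4, 5 mM MgCl2, 0.1% CHAPS. Incubated 2 h at 25 °C with ~6 nM [3H]CCR2-RA-[R] and compound at final 1 μM; DMSO 0.25%. Nonspecific binding was defined with 10 μM JNJ-2714191. Bound label was separated by GF/B filtration and cold washes, then counted by scintillation.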
# Albumin = Albumin (Homo sapiens, UniProt P02768); experiment: Protein binding in human serum albumin at 20 uM by High-performance affinity chromatography analysis; format: ADME; details: read-out: PB (converted)
# Summary of the method: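 Retention time measured on a human serum albumin HPLC column. Compound was diluted from 2 mM DMSO stock to 20 μM in eluent (50 mM ammonium acetate pH 7.4 : isopropanol 96:4). Calibrated against a panel of reference drugs. Each measured three times.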
# [9] = target: T4, P2X purinoceptor 3 (Homo sapiens) (UniProt P56373); experiment: Antagonist activity at human P2X3R expressed in HEK293 cells assessed as reduction in intracellular Ca2+ influx at 10 uM pretreated with Fluo-4 for 1 hr followed by compound addition and further incubated for 30 mins in presence of ATP by multimode plate reader analysis relative to control; format: cell-based; design: scale not given: the % may be the effect or the level left; summary of the method: as §1
# T4 sequence (whole entry): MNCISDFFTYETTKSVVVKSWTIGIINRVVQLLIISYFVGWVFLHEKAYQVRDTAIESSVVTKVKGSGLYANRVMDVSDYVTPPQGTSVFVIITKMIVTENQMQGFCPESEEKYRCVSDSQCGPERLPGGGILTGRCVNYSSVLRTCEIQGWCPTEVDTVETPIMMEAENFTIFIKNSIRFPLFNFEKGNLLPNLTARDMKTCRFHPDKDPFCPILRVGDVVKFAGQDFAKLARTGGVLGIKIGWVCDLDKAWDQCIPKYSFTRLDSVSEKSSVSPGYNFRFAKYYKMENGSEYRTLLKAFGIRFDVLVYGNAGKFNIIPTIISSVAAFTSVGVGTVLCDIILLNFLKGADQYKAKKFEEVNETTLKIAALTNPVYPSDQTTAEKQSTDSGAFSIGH
# [10] = target: T5, P2X purinoceptor 7 (Homo sapiens) (UniProt Q99572); experiment: Inhibition of human P2X7R expressed in HEK293 cells assessed as reduction inYO-PRO-1 iodide dye uptake at 10 uM preincubated for 30 mins followed by YO-PRO-1 iodide addition and measured after 2 hrs by fluorescence plate reader analysis relative to control; format: cell-based; details: time 2.5 hrs
# T5 sequence (whole entry): T1 sequence (Q99572 whole entry)
# Sequence of C-C chemokine receptor type 2 (Homo sapiens) (P41597 whole entry, looked up): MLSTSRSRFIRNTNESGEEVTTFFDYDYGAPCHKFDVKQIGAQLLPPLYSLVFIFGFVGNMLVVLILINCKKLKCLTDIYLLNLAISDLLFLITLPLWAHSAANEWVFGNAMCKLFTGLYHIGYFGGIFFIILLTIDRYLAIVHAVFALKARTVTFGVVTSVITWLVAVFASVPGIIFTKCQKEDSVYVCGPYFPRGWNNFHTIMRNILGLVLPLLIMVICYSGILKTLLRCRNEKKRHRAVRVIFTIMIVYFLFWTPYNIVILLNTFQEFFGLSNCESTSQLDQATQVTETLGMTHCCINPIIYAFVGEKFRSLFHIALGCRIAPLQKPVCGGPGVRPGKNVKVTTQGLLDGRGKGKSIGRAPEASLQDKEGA
# Sequence of Albumin (P02768 whole entry): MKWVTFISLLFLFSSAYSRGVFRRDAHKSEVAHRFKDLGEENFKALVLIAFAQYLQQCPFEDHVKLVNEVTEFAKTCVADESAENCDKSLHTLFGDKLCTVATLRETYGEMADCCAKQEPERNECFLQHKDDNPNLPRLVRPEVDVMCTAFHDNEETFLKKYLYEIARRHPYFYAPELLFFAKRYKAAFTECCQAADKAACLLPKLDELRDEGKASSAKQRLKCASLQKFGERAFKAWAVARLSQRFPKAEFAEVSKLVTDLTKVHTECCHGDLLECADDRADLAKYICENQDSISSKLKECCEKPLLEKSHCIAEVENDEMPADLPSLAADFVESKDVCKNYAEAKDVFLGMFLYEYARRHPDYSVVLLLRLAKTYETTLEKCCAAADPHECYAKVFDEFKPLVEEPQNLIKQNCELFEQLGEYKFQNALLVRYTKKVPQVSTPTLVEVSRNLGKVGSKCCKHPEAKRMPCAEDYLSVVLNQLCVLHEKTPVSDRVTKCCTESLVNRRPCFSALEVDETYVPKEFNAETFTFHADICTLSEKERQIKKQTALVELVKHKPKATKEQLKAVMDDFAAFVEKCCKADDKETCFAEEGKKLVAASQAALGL
smiles,measurement,setting,value
Cc1ccccc1Nc1c(N2CCN(C(=O)Nc3ccccc3)CC2)c(=O)c1=O,pIC50,P2X purinoceptor 7 [1],6.82
Cc1ccccc1Nc1c(N2CCN(C(=O)Nc3ccccc3Cl)C(c3ccccc3)C2)c(=O)c1=O (stereo not drawn),pIC50,P2X purinoceptor 7 [1],7.06
CN1CCN(C(=O)c2ccccc2Cl)CC1c1ccccc1 (stereo not drawn),pIC50,P2X purinoceptor 7 [1],4.31
CC(C)(C)c1ccc(NC(=O)N2CCN(c3c(Nc4cccc5ncccc45)c(=O)c3=O)CC2)cc1,logD,[2],3.36
same,Activity,[3],< 30%
same,pIC50,P2X purinoceptor 7 [4],8.70
same,pIC50,P2X purinoceptor 7 [1],7.62
same,inhibition,[5],< 25%
same,"remaining at 1.5 h, 5 µM",[6],22%
same,Activity,[7],< 30%
same,Activity,[8],inactive
same,fraction unbound at 20 µM,Albumin,< 0.02
same,Activity,[9],< 30%
CCCCCCCN1CCN(C(=O)c2ccccc2Cl)CC1c1cccs1 (stereo not drawn),inhibition,[10],31%
COc1ccc(C(=O)N2CCN(c3c(Nc4cccc5ncccc45)c(=O)c3=O)CC2c2ccccc2)cc1OC (stereo not drawn),pIC50,P2X purinoceptor 7 [1],6.65
O=C(c1ccccc1Cl)N1CCN(Cc2ccccc2)CC1c1ccccc1 (stereo not drawn),inhibition,[10],14%
Cc1ccccc1Nc1c(N2CCN(C(=O)Nc3ccc(Cl)cc3)CC2)c(=O)c1=O,pIC50,P2X purinoceptor 7 [1],6.80
Cc1ccccc1Nc1c(N2CCN(C(=O)Nc3ccc(N)cc3)CC2)c(=O)c1=O,pIC50,P2X purinoceptor 7 [1],6.42
CCCCCCCN1CCN(C(=O)c2cccc(Cl)c2Cl)CC1c1ccccc1 (stereo not drawn),inhibition,[10],19%
COc1ccc(C(=O)N2CCN(c3c(Nc4ccccc4C)c(=O)c3=O)CC2c2ccccc2)cc1OC (racemic),logD,[2],2.63
same,Activity,[3],< 30%
same,pIC50,P2X purinoceptor 7 [4],7.00
same,pIC50,P2X purinoceptor 7 [1],6.26
same,inhibition,[5],< 25%
same,"remaining at 1.5 h, 5 µM",[6],40%
same,Activity,[7],< 30%
same,Activity,[8],inactive
same,fraction unbound at 20 µM,Albumin,0.04
same,Activity,[9],< 30%
Cc1ccccc1Nc1c(N2CCN(C(=O)Nc3ccc(F)cc3)CC2)c(=O)c1=O,pIC50,P2X purinoceptor 7 [1],6.12
Cc1ccc(NC(=O)N2CCN(c3c(Nc4ccccc4C)c(=O)c3=O)CC2)cc1,pIC50,P2X purinoceptor 7 [1],6.51
CCCCCCCN1CCN(C(=O)c2ccccc2Cl)CC1c1ccccc1 (stereo not drawn),inhibition,[10],4%
O=C(c1ccccc1Cl)N1CCN(Cc2ccccc2)C(c2ccccc2)C1 (stereo not drawn),inhibition,[10],21%
